Blank lines part the entries; values can stand above or below the compound they belong to. The source made the active and inactive calls. The calls are words filed in the database; no cut-off is given here.
What was measured:
[1] = biological target: T1, cAMP and cAMP-inhibited cGMP 3',5'-cyclic phosphodiesterase 10A (Homo sapiens, UniProt Q9Y233); assay: (§1) Inhibition of recombinant human N-terminal GST-tagged PDE10A1 (2 to 789 residues) expressed in baculovirus infected Sf9 cells using fluorescein-labeled cAMP as substrate preincubated for 15 mins followed by substrate addition measured after 30 mins by IMAP fluorescence polarization assay
In short: (§2)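 Recombinant PDE4A1A, PDE2A1 or PDE10A1 was incubated with compound (1% DMSO, duplicate) for 15 min at RT. Fluorescein-cAMP was then added for 30 min at RT, and the reaction was stopped with IMAP binding reagent (1 h, dark). FP was read at Ex485/Em535. Inhibition was set against no-enzyme and DMSO controls. IC50 came from a four-parameter logistic fit; values are the mean of at least two measurements.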

[2] = biological target: T1, cAMP and cAMP-inhibited cGMP 3',5'-cyclic phosphodiesterase 10A; assay: as §1, with “cells at 5 uM” for “cells”, “assay relative to control” for “assay”; in short: as §2
[3] = biological target: T2, CYP1A2 (Homo sapiens, UniProt P05177); assay: Inhibition of CYP1A2 in human microsomes at 10 uM using phenacetin as substrate preincubated for 5 mins followed by NADPH addition measured 20 mins relative to control; assay type: ADME; conditions: probe phenacetin, read-out: TDI
T2 sequence (P05177 whole entry): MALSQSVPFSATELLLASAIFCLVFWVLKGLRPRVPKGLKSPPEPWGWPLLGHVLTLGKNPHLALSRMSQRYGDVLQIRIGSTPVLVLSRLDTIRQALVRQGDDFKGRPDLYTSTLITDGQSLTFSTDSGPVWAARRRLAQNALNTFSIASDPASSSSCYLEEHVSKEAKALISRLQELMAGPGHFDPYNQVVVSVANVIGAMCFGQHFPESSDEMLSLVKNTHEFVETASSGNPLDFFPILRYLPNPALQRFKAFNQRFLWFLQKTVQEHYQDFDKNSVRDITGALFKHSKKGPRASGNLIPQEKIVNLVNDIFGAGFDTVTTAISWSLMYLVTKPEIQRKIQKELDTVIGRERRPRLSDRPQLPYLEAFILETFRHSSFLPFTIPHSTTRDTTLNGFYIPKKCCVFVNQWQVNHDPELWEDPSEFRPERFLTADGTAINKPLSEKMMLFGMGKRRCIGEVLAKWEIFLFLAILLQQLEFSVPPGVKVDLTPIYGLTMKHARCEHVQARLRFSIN
In short: (§3)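 Pooled human microsomes (0.2 mg/mL) in 100 mM phosphate pH 7.4 with a probe cocktail: midazolam 10 µM, dextromethorphan 10 µM, diclofenac 20 µM, phenacetin 100 µM, mephenytoin 100 µM. Test compound was 10 µM; organic solvent was under 1%. After 5 min preincubation at 37 °C, 1 mmol/L NADPH was added and the reaction ran 20 min, keeping substrate conversion below 20%. Metabolite formation was expressed relative to PBS control.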

[4] = biological target: T3, CYP3A4 (Homo sapiens, UniProt P08684); assay: (§4) Time-dependent inhibition of CYP3A4 in human microsomes at 10 uM using midazolam as substrate preincubated for 5 mins followed by NADPH addition measured 20 mins relative to control; assay type: ADME; conditions: human microsomes, probe midazolam, read-out: TDI
[5] = biological target: T3, CYP3A4; assay: Inhibition of CYP3A4 in human microsomes at 10 uM using midazolam as substrate preincubated for 5 mins followed by NADPH addition measured 20 mins relative to control; assay type: ADME; conditions: human microsomes, probe midazolam, read-out: TDI; in short: as §3
[6] = biological target: T4, CYP2C9 (Homo sapiens, UniProt P11712); assay: (§5) […] of CYP2C9 in human microsomes at 10 uM using diclofenac as substrate preincubated for 5 mins followed by NADPH addition measured 20 mins relative to control; assay type: ADME; conditions: human microsomes, probe diclofenac, read-out: TDI
[7] = Half life in human liver microsomes at 1 uM preincubated for 5 mins followed by NADPH addition measured up to 30 mins by LC-MS/MS analysis; assay type: ADME, microsome
In short: (§6)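 Liver microsomes (0.5 mg/mL) plus 1 µM compound were preincubated 5 min at 37 °C in 0.1 M phosphate buffer pH 7.4 containing EDTA and MgCl₂. NADPH started the reaction. Samples at 0, 5, 10 and 30 min were quenched with cold acetonitrile containing tinidazole internal standard and centrifuged. Parent remaining was quantified by LC/MS/MS.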

[8] = system: Rattus norvegicus; assay: Antipsychotic activity in Sprague-Dawley rat assessed as inhibition of PCP-induced prepulse inhibition deficit at 50 mg/kg, po pretreated for 30 mins followed by PCP addition measured after 5 mins to 10 mins; assay type: functional, organism-based
In short: (§7)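 Male SD rats (200-250 g) were dosed p.o. in saline with 0.5% Tween 80 and 0.2% CMC-sodium, 30 min before PCP 5 mg/kg i.p. Acoustic startle PPI was tested in startle chambers 5-10 min after PCP. Startle magnitude was the mean of pulse-alone trials. n = 11-16 per group; mean ± SEM; ANOVA with post hoc tests.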

[9] = biological target: Cytochrome P450 2D6 (Homo sapiens, UniProt P10635); assay: […] of CYP2D6 in human microsomes at 10 uM using dextromethorphan as substrate preincubated for 5 mins followed by NADPH addition measured 20 mins relative to control; assay type: ADME; conditions: microsomes, 20 min, 10 µM
[10] = biological target: CYP2D6 (Homo sapiens, UniProt P10635); assay: Inhibition of CYP2D6 in human microsomes at 10 uM using dextromethorphan as substrate preincubated for 5 mins followed by NADPH addition measured 20 mins relative to control; assay type: ADME; conditions: human microsomes, probe dextromethorphan, read-out: TDI; in short: as §3
[11] = system: Rattus norvegicus; assay: Antipsychotic activity in Sprague-Dawley rat assessed as inhibition of PCP-induced hyperlocomotion at 10 mg/kg, po pretreated for 30 mins followed by PCP addition measured after 5 mins for 1.5 hrs by open field test; assay type: functional, organism-based
In short: (§8)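 Male SD rats (200-250 g), acclimated at least 1 week. Drug was given p.o. in sterile saline with 0.5% Tween 80 and 0.2% CMC-sodium, 30 min before PCP 5 mg/kg i.p. Rats were placed in a 40×40×45 cm open-field arena 5 min after PCP and video-tracked for 90 min. Read-out was total distance travelled, reported as mean ± SEM.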

[12] = biological target: PDE2A1 (Homo sapiens, UniProt O00408); assay: as §1, with “FLAG-tagged PDE2A1” for “GST-tagged PDE10A1”, “941” for “789”, “cells at 1 uM” for “cells”, “assay relative to control” for “assay”; conditions: probe fluorescein-labeled cAMP; in short: as §2
[13] = biological target: T4, CYP2C9; assay: Inhibition of CYP2C9 in human microsomes at 10 uM using diclofenac as substrate preincubated for 5 mins followed by NADPH addition measured 20 mins relative to control; assay type: ADME; conditions: human microsomes, probe diclofenac, read-out: TDI; in short: as §3
[14] = biological target: T5, Cytochrome P450 1A2 (Homo sapiens, UniProt P05177); assay: Time-dependent inhibition of CYP1A2 in human microsomes at 10 uM using phenacetin as substrate preincubated for 5 mins followed by NADPH addition measured 20 mins relative to control; assay type: ADME; conditions: microsomes, 20 min, 10 µM
T5 sequence (P05177 whole entry): T2 sequence (P05177 whole entry)

[15] = biological target: T6, Cytochrome P450 2C19 (Homo sapiens, UniProt P33261); assay: […] of CYP2C19 in human microsomes at 10 uM using mephenytoin as substrate preincubated for 5 mins followed by NADPH addition measured 20 mins relative to control; assay type: ADME; conditions: microsomes, 20 min, 10 µM
[16] = system: Rattus norvegicus; assay: Antipsychotic activity in Sprague-Dawley rat assessed as inhibition of PCP-induced prepulse inhibition deficit at 10 mg/kg, po pretreated for 30 mins followed by PCP addition measured after 5 mins to 10 mins; assay type: functional, organism-based; in short: as §7
[17] = system: Rattus norvegicus; assay: Antipsychotic activity in Sprague-Dawley rat assessed as inhibition of PCP-induced hyperlocomotion at 50 mg/kg, po pretreated for 30 mins followed by PCP addition measured after 5 mins for 1.5 hrs by open field test; assay type: functional, organism-based; in short: as §8
[18] = Half life in mouse liver microsomes at 1 uM preincubated for 5 mins followed by NADPH addition measured up to 30 mins by LC-MS/MS analysis; assay type: ADME, microsome; in short: as §6
[19] = biological target: CYP2C19 (Homo sapiens, UniProt P33261); assay: (§9) Inhibition of CYP2C19 in human microsomes at 10 uM using mephenytoin as substrate preincubated for 5 mins followed by NADPH addition measured 20 mins relative to control; assay type: ADME; conditions: human microsomes, probe mephenytoin, read-out: TDI; in short: as §3
[20] = biological target: Cytochrome P450 3A4 (Homo sapiens, UniProt P08684); assay: as §4; assay type: ADME; conditions: microsomes, 20 min, 10 µM
[21] = biological target: Cytochrome P450 2C9 (Homo sapiens, UniProt P11712); assay: as §5; assay type: ADME; conditions: microsomes, 20 min, 10 µM
[22] = biological target: T6, Cytochrome P450 2C19; assay: as §9; assay type: ADME; conditions: microsomes, 20 min, 10 µM; in short: as §3

T6 sequence (P33261 whole entry): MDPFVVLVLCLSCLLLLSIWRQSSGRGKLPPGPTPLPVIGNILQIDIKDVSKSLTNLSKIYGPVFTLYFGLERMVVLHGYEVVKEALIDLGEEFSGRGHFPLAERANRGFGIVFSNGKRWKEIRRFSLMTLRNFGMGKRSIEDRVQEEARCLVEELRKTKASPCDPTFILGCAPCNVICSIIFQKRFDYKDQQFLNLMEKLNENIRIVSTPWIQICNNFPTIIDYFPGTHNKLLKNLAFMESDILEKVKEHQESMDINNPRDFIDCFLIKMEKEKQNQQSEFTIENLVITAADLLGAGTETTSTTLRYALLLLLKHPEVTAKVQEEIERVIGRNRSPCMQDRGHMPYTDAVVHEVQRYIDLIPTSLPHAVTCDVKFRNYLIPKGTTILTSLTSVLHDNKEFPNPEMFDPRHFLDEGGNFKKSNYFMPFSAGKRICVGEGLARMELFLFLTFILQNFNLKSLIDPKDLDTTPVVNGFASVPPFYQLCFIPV
T3 sequence (P08684 whole entry): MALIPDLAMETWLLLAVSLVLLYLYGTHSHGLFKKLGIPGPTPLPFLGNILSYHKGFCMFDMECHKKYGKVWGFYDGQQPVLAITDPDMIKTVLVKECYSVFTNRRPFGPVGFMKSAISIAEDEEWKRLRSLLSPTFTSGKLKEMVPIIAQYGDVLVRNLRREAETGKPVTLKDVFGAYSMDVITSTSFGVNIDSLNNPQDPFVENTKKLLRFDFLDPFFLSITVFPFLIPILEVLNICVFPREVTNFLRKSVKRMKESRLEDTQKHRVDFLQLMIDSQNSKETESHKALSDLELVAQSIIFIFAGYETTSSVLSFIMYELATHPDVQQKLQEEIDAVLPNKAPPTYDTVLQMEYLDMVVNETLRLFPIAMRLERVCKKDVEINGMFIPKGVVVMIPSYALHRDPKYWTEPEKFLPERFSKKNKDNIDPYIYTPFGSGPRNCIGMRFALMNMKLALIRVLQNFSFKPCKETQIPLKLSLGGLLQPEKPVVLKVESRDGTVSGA
T1 sequence (Q9Y233 whole entry, the tested form may be a part): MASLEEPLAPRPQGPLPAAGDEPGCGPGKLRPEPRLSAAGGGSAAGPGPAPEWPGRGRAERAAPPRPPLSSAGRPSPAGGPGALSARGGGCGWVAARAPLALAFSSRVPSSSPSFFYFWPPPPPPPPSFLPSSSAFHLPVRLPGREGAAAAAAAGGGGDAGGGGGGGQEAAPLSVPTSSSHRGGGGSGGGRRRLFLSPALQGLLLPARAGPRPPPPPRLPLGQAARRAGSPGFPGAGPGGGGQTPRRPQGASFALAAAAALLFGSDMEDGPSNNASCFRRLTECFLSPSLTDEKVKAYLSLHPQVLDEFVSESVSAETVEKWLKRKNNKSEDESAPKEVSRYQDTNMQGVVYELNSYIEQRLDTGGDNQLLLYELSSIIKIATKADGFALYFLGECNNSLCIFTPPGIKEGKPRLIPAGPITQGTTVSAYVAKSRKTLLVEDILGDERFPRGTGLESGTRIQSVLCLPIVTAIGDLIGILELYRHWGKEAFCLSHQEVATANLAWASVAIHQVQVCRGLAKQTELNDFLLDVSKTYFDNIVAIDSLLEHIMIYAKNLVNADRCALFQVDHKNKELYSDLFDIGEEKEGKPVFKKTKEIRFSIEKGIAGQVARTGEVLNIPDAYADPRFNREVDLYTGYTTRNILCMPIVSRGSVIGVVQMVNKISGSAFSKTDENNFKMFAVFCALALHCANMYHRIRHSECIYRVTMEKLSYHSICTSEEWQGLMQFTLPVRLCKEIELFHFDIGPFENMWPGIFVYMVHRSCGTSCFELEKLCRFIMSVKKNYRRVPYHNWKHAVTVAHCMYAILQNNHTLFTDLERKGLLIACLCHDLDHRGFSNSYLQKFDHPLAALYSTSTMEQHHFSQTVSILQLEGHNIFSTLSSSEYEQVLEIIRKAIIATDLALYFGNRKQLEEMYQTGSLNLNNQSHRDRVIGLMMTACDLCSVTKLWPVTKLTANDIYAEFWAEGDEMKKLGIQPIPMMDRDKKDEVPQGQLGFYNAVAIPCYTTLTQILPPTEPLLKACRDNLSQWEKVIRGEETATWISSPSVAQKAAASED
T4 sequence (P11712 whole entry): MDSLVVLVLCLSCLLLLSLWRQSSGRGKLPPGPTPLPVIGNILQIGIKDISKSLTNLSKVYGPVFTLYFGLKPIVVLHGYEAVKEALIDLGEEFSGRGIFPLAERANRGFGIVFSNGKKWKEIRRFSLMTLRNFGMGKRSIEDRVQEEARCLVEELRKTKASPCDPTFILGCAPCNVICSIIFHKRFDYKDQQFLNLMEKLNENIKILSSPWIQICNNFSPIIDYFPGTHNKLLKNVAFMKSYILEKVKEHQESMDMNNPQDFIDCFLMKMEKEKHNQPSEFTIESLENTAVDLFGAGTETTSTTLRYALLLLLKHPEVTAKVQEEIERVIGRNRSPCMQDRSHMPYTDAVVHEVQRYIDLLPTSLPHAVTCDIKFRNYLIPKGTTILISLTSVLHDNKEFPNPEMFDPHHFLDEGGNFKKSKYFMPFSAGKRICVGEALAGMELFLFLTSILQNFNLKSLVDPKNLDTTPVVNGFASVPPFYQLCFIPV
Sequence of CYP2D6 (P10635 whole entry): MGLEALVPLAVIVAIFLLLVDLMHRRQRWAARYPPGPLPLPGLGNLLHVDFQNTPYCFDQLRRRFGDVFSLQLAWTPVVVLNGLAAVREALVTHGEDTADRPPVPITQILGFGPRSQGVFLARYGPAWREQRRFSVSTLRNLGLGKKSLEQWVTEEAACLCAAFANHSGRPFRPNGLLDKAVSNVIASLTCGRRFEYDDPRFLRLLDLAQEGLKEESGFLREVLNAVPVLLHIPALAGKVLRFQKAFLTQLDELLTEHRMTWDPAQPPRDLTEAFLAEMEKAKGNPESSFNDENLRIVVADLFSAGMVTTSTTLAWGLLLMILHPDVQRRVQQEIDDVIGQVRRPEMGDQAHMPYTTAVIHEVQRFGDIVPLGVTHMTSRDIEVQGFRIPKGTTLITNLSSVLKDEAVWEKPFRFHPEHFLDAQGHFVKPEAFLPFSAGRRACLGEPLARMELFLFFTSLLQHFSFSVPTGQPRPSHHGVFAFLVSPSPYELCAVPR
Sequence of Cytochrome P450 2D6 (P10635 whole entry): as above
Sequence of PDE2A1 (O00408 whole entry): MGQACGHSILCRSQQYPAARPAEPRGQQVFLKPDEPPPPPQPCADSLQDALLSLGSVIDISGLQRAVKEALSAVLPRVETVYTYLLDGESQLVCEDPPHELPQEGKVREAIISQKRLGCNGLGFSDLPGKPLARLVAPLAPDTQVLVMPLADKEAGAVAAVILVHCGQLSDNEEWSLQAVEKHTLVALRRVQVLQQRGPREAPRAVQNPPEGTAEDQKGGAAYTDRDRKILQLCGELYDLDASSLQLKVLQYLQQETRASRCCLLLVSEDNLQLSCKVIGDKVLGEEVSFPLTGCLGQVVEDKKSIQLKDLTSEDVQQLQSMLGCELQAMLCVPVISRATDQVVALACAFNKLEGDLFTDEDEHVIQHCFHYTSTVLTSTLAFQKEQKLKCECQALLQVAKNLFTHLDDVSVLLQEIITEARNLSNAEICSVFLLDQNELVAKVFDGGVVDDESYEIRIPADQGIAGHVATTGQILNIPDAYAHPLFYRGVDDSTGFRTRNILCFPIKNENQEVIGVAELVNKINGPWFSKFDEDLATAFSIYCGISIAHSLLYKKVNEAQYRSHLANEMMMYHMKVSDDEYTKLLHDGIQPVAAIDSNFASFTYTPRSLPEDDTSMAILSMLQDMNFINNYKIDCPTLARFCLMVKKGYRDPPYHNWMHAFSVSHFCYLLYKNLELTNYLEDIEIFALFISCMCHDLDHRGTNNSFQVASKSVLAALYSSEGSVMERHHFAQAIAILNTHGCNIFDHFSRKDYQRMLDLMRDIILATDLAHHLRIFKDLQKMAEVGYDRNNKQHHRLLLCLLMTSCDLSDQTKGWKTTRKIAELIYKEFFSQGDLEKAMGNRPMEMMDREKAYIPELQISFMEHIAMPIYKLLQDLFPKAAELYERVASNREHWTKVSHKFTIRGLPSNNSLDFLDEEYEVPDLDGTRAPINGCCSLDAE
Sequence of CYP2C19 (P33261 whole entry): as the sequence (P33261 whole entry) above
Sequence of Cytochrome P450 3A4 (P08684 whole entry): as the sequence (P08684 whole entry) above
Sequence of Cytochrome P450 2C9 (P11712 whole entry): as the sequence (P11712 whole entry) above

Compound: COc1ccc(CCNc2c(C)nc3c(N4CCOCC4)nccn23)c(Br)c1
IC50 [1]: 243 nM
inhibition [2]: 92%

Compound: c1ccc2cc(Cn3cnc4c(N5CCOCC5)ncnc43)ccc2c1
IC50 [1]: 107 nM
inhibition [2]: 100%

Compound: Brc1ccc(Cn2cnc3c(N4CCOCC4)ncnc32)cc1
IC50 [1]: 530 nM
inhibition [2]: 90%

Compound: Cc1nc2c(N3CCOCC3)ncnc2n1Cc1ccc(-c2ccccc2)cc1
IC50 [1]: 113 to 118 nM
inhibition [2]: 99%

Compound: Cc1nc2c(N3CCOCC3)ncnc2n1Cc1ccc(-c2cccc(Cl)c2)cc1
IC50 [1]: 258 nM
inhibition [2]: 93%

Compound: Cc1nc2c(N3CCOCC3)ncnc2n1Cc1ccc(Br)cc1
IC50 [1]: 327 nM
inhibition [2]: 93%

Continued, in another order:

IC50 [1]: 60 nM
inhibition [2]: 98%
Compound: Cc1nc2c(N3CCOCC3)ncnc2n1Cc1ccc(-c2cnc3[nH]ncc3c2)cc1

IC50 [1]: 336 nM
inhibition [2]: 93%
Compound: COc1ccc(CCNc2c(C)nc3c(N4CCOCC4)nccn23)c(-c2ccccc2)c1

IC50 [1]: 38 nM
inhibition at 20 min, 10 µM [3]: 15%
inhibition at 20 min, 10 µM [4]: 50%
inhibition at 20 min, 10 µM [5]: 9%
inhibition at 20 min, 10 µM [6]: 10%
half-life at 1 µM [7]: 43.3 min
TDI [9]: Not Active
inhibition at 20 min, 10 µM [10]: 22%
inhibition at 0.5 h, 1 µM [12]: 29%
inhibition at 20 min, 10 µM [13]: 52%
TDI [14]: Not Active
TDI [15]: Not Active
inhibition [2]: 98%
half-life at 1 µM [18]: 17.8 min
inhibition at 20 min, 10 µM [19]: 65%
Compound: Cc1nc2c(N3CCOCC3)ncnc2n1Cc1ccc(-c2ccccc2Cl)cc1
inhibition [8]: inactive
inhibition [11]: Active
inhibition [16]: inactive
inhibition [17]: inactive

IC50 [1]: 452 nM
inhibition at 20 min, 10 µM [3]: 29%
TDI [20]: Not Active
inhibition at 20 min, 10 µM [5]: 42%
TDI [21]: Not Active
half-life at 1 µM [7]: 18.2 min
TDI [9]: Not Active
inhibition at 20 min, 10 µM [10]: 24%
inhibition at 0.5 h, 1 µM [12]: 5%
inhibition at 20 min, 10 µM [13]: 41%
TDI [14]: Not Active
TDI [15]: Not Active
inhibition [2]: 92%
half-life at 1 µM [18]: 12.8 min
TDI [22]: Not Active
Compound: COc1ccc(-c2ccc(CNc3c(C)nc4c(N5CCOCC5)nccn34)cc2)cc1OC

IC50 [1]: 119 nM
inhibition [2]: 96%
Compound: Cc1noc(C)c1-c1ccc(Cn2c(C)nc3c(N4CCOCC4)ncnc32)cc1

IC50 [1]: 168 nM
inhibition [2]: 97%
Compound: CCc1nc2c(N3CCOCC3)ncnc2n1Cc1ccc(-c2ccccc2)cc1

Source: ChEMBL document CHEMBL4020742, “Design and optimization of purine derivatives as in vivo active PDE10A inhibitors” (Bioorg Med Chem, 2017)
